{"data": "Results collected from several papers", "Nuclear receptor subfamily 4 group A member 2": "Nuclear receptor subfamily 4 group A member 2 (Homo sapiens, UniProt P43354)", "P2RY14": "P2Y purinoceptor 14 (P2RY14, Homo sapiens, UniProt Q15391)", "IRAK4": "Interleukin-1 receptor-associated kinase 4 (IRAK4, Homo sapiens, UniProt Q9NWZ3)", "CDKL1": "Cyclin-dependent kinase-like 1 (CDKL1, Homo sapiens, UniProt Q00532)", "note": "Compare with care: the assays were run in different laboratories."}
{"SMILES": "CCC(C)(C)C(=O)O[C@H]1C[C@@H](C)C=C2C=C[C@H](C)[C@H](CC[C@@H]3C[C@@H](O)CC(=O)O3)[C@H]21", "target": "Nuclear receptor subfamily 4 group A member 2", "test": "thermal stability, DSF", "setting": "100 µM", "quantity": "ΔTm", "value": "-11 °C"}
{"SMILES": "CC(C)OC(=O)[C@H](Cc1c[nH]c2ccccc12)NC(=O)COc1ccc(Cl)cc1", "target": "P2RY14", "test": "cAMP, antagonist", "system": "HEK293", "setting": "0.1 µM", "quantity": "inhibition", "value": "39.6%"}
{"SMILES": "Cc1cc(O)c(-c2ccc([C@@H](C)CN(C)C)cc2)c2c1[nH]c(=O)c1sccc12", "target": "TRAF2 and NCK-interacting protein kinase (TNIK, Homo sapiens, UniProt Q9UKE5)", "test": "enzyme activity, inhibitor", "setting": "0.1 µM", "quantity": "inhibition", "value": "10.5%"}
{"SMILES": "O=C(COc1ccccc1)N[C@@H](Cc1c[nH]c2ccccc12)C(=O)O", "target": "P2RY14", "test": "cAMP, antagonist", "system": "HEK293", "setting": "0.1 µM", "quantity": "inhibition", "value": "82.7%"}
{"SMILES": "NC/C(=C\\F)COc1cccc(Cn2c(=S)[nH]c(=O)c3[nH]cnc32)c1", "target": "Eosinophil peroxidase (Homo sapiens, UniProt P11678)", "test": "enzyme activity, inhibitor", "setting": "10 µM", "quantity": "remaining activity", "value": "90.7%"}
{"SMILES": "CC(C)OC(=O)[C@H](Cc1c[nH]c2ccccc12)NC(=O)c1cccs1", "target": "P2RY14", "test": "cAMP, antagonist", "system": "HEK293", "setting": "0.1 µM", "quantity": "inhibition", "value": "70.3%"}
{"SMILES": "C#Cc1cnc(Nc2ccnc(CO)c2)nc1Nc1ccccc1S(C)(=O)=NC#N (stereo not shown)", "target": "IRAK4", "test": "enzyme activity, inhibitor, radiometric", "setting": "1 µM", "quantity": "remaining activity", "value": "1.36%"}
{"SMILES": "CCN(CC)CCCC(C)Nc1ccnc2cc(Cl)ccc12 (stereo not shown)", "target": "Nuclear receptor subfamily 4 group A member 2", "test": "thermal stability, DSF", "setting": "100 µM", "quantity": "ΔTm", "value": "0.14 °C"}
{"SMILES": "Cc1ccc(OCC(=O)N[C@@H](Cc2c[nH]c3ccccc23)C(=O)OC(C)C)cc1", "target": "P2RY14", "test": "cAMP, antagonist", "system": "HEK293", "setting": "0.1 µM", "quantity": "inhibition", "value": "110%"}
{"SMILES": "C#Cc1cc(-c2cc(Nc3nc(N[C@@H](C)c4ccc(F)cn4)ncc3Cl)n[nH]2)ccc1C=O", "target": "Tyrosine-protein kinase JAK3 (JAK3, Homo sapiens, UniProt P52333)", "test": "enzyme activity, inhibitor", "setting": "0.2 µM", "quantity": "inhibition", "value": "82.1%"}
{"SMILES": "O=C(COc1ccc(C(F)(F)F)cc1)N[C@@H](Cc1c[nH]c2ccccc12)C(=O)O", "target": "P2RY14", "test": "cAMP, antagonist", "system": "HEK293", "setting": "0.1 µM", "quantity": "inhibition", "value": "34.8%"}
{"SMILES": "CNC(=O)c1ccccc1Nc1nc(Nc2ccc(CO)nc2)ncc1Cl", "target": "IRAK4", "test": "enzyme activity, inhibitor, radiometric", "setting": "1 µM", "quantity": "remaining activity", "value": "1.87%"}
{"SMILES": "COc1ccc2oc(-c3ccc4nc(N)oc4c3)c/c(=N\\c3ccccc3NC(=O)CCN)c2c1", "target": "Eukaryotic elongation factor 2 kinase (EEF2K, Homo sapiens, UniProt O00418)", "test": "binding", "setting": "1 µM", "quantity": "remaining binding", "value": "101%"}
{"SMILES": "CNS(=O)(=O)c1ccc(Nc2ncc(C(F)(F)F)c(N3CCC[C@](C)(O)C3)n2)c(C)c1", "target": "Serine/threonine-protein kinase ULK1 (ULK1, Homo sapiens, UniProt O75385)", "test": "binding, competition with immobilised ligand", "setting": "1 µM", "quantity": "remaining binding", "value": "11%"}
{"SMILES": "C[C@H](NC(=O)C(=O)Nc1ccccc1C(C)(C)C)C(=O)N[C@@H](CC(=O)O)C(=O)COc1c(F)c(F)cc(F)c1F", "target": "Caspase-1 (CASP1, Homo sapiens, UniProt P29466)", "test": "enzyme activity, inhibitor", "quantity": "kinact/KI", "value": "2.42e+06 M⁻¹ s⁻¹"}
{"SMILES": "CCCCC(=O)Nc1ccc(-c2ccc3ncn(CCC)c(=O)c3c2)cn1", "target": "CDKL1", "test": "binding, competition with immobilised ligand", "setting": "0.5 µM", "quantity": "remaining binding", "value": "75%"}
{"SMILES": "CCCCCCCCC(=O)c1cc(O)c(O)c(O)c1", "target": "Nuclear receptor subfamily 4 group A member 2", "test": "thermal stability, DSF", "setting": "100 µM", "quantity": "ΔTm", "value": "-2.52 °C"}
{"SMILES": "O=Cc1ccc(OCC(=O)N[C@@H](Cc2c[nH]c3ccccc23)C(=O)O)cc1", "target": "P2RY14", "test": "cAMP, antagonist", "system": "HEK293", "setting": "0.1 µM", "quantity": "inhibition", "value": "58.7%"}
{"SMILES": "CCC(=O)NS(=O)(=O)c1ccc(-c2c(-c3ccccc3)noc2C)cc1", "target": "Nuclear receptor subfamily 4 group A member 2", "test": "thermal stability, DSF", "setting": "100 µM", "quantity": "ΔTm", "value": "-1.15 °C"}
{"SMILES": "CCN1/C(=C/C(C)=O)Sc2ccc(F)cc21", "target": "Corticotropin-releasing factor receptor 1 (CRHR1, Homo sapiens, UniProt P34998)", "test": "ligand displacement, radioligand", "setting": "10 µM", "quantity": "inhibition", "value": "0%"}
{"SMILES": "O=C(O)CCc1nc(-c2ccccc2)c(-c2ccccc2)o1", "target": "Nuclear receptor subfamily 4 group A member 2", "test": "thermal stability, DSF", "setting": "100 µM", "quantity": "ΔTm", "value": "-0.6 °C"}
{"SMILES": "N#Cc1ccc(NC(=O)Nc2ccccc2)cc1", "target": "Tyrosine-protein kinase JAK3, JH1 (JAK3, Homo sapiens, UniProt P52333)", "test": "cell-free assay, competition with immobilised ligand", "setting": "25 µM", "quantity": "remaining binding", "value": "96%"}
{"SMILES": "COc1cccc(-c2ccc(NC(=O)C3=C(C(=O)O)CCC3)c(F)c2)c1", "target": "Nuclear receptor subfamily 4 group A member 2", "test": "thermal stability, DSF", "setting": "100 µM", "quantity": "ΔTm", "value": "-1.52 °C"}
{"SMILES": "CC(C)OC(=O)[C@H](Cc1c[nH]c2ccccc12)NC(=O)c1ccc2ccccc2n1", "target": "P2RY14", "test": "cAMP, antagonist", "system": "HEK293", "setting": "0.1 µM", "quantity": "inhibition", "value": "55.4%"}
{"SMILES": "CC[C@H](C)C(=O)O[C@H]1C[C@H](O)C=C2C=C[C@H](C)[C@H](CC[C@@H](O)C[C@@H](O)CC(=O)O)[C@H]21", "target": "Nuclear receptor subfamily 4 group A member 2", "test": "thermal stability, DSF", "setting": "100 µM", "quantity": "ΔTm", "value": "-0.15 °C"}
{"SMILES": "C1=C/COCc2cc(ccc2OCCN2CCCC2)Nc2nccc(n2)-c2cccc(c2)COC/1", "target": "CDKL1", "test": "binding", "setting": "0.1 µM", "quantity": "remaining binding", "value": "89%"}
{"SMILES": "O=C(N[C@@H](Cc1c[nH]c2ccccc12)C(=O)O)c1cccs1", "target": "P2RY14", "test": "cAMP, antagonist", "system": "HEK293", "setting": "0.1 µM", "quantity": "inhibition", "value": "68%"}
{"SMILES": "COC(=O)c1cn(C)c2ccc(-c3cccnc3)cc12", "target": "Nuclear receptor subfamily 4 group A member 2", "test": "thermal stability, DSF", "setting": "100 µM", "quantity": "ΔTm", "value": "-0.46 °C"}
